# According to ChEMBL document CHEMBL1795235, “Quercetin diacylglycoside analogues showing dual inhibition of DNA gyrase and topoisomerase IV as novel antibacterial agents” (J Med Chem, 2011):
# Columns and labels:
# [1] = Inhibition of Staphylococcus aureus DNA Topoisomerase 4-mediated decatenation of kDNA after 30 mins by densitometry
# Outline: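 Purchased S. aureus topoIV, one unit with 200 ng kDNA, 37 °C, 30 min. Products resolved on 1.0% agarose in TAE. IC50 of decatenation from densitometry by interpolation equation, at least three determinations.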
# Staphylococcus aureus [2] = assay: Antibacterial activity against methicillin-resistant Staphylococcus aureus COL after 24 hrs by microdilution method; type: functional
# Outline: (§1)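 Broth microdilution in Mueller-Hinton broth with 0.85% NaCl, inoculum about 10^5 CFU per 100 μL. Compounds were diluted in water from 25.6 mg/mL stocks to final 2-fold series of 0.062–128 μg/mL. Plates were incubated 24 h at 35 °C. MIC was the lowest concentration at which all triplicate wells were clear, from three independent determinations.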
# Enterococcus [3] = assay: Antibacterial activity against vancomycin resistant Enterococcus NCTC 12201 after 24 hrs by microdilution method; type: functional; settings: NCTC 12201, 24 h; outline: as §1
# Staphylococcus aureus [4] = assay: Antibacterial activity against vancomycin-intermediate Staphylococcus aureus Mu50 after 24 hrs by microdilution method; type: functional; settings: Mu50, 24 h; outline: as §1
# Staphylococcus aureus [5] = assay: Antibacterial activity against methicillin-resistant Staphylococcus aureus N315 after 24 hrs by microdilution method; type: functional; settings: N315, 24 h; outline: as §1
# Staphylococcus aureus [6] = assay: Antibacterial activity against methicillin-resistant Staphylococcus aureus OM481 after 24 hrs by microdilution method; type: functional; settings: OM481, 24 h; outline: as §1
# Staphylococcus aureus [7] = assay: Antibacterial activity against methicillin-susceptible Staphylococcus aureus 209P after 24 hrs by microdilution method; type: functional; outline: as §1
# Streptococcus pneumoniae = assay: Antibacterial activity against Streptococcus pneumoniae R6 after 24 hrs by microdilution method; type: functional; settings: R6, 24 h
# Outline: (§2)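 Broth microdilution in Mueller-Hinton broth with 0.85% NaCl, inoculum about 10^5 CFU per 100 μL. Compounds diluted from 25.6 mg/mL stocks in water to 2-fold series, final 0.062–128 μg/mL. […] Three independent determinations.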
# Enterococcus [8] = assay: Antibacterial activity against vancomycin resistant Enterococcus FN-1 after 24 hrs by microdilution method; type: functional; settings: FN-1, 24 h; outline: as §1
# [9] = Inhibition of Escherichia coli DNA topoisomerase 4 subunit ParC/DNA topoisomerase 4 subunit ParE-mediated decatenation of kDNA by densitometry
# Outline: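 Purchased E. coli topoIV kit enzyme, one unit with 200 ng kDNA, 37 °C, 30 min. Buffer: 50 mM HEPES-KOH pH 7.6, 5 mM magnesium acetate, 100 mM potassium glutamate, 10 mM DTT, 1 mM ATP, 40% glycerol. Gel on 1.0% agarose in TAE. IC50 of decatenation from densitometry by interpolation equation, at least three determinations.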
# Staphylococcus aureus [10] = assay: Antibacterial activity against methicillin-resistant Staphylococcus aureus OM584 after 24 hrs by microdilution method; type: functional; settings: OM584, 24 h; outline: as §1
# [11] = Inhibition of Escherichia coli DNA gyrase assessed as inhibition of pBR322 supercoiling by densitometry
# Outline: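 One unit of E. coli gyrase with 0.5 μg relaxed pBR322 DNA, 37 °C, 30 min. Stopped with sucrose/EDTA dye, run on 1.0% agarose in TAE. IC50 from densitometry via log-interpolation equation.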
# Pseudomonas aeruginosa = assay: Antibacterial activity against Pseudomonas aeruginosa PAO1 after 24 hrs by microdilution method; type: functional; settings: PAO1, 24 h; outline: as §2
# Escherichia coli = assay: Antibacterial activity against Escherichia coli K-12 after 24 hrs by microdilution method; type: functional; settings: K-12, 24 h; outline: as §2
SMILES,IC50 [1] [µM],MIC (Staphylococcus aureus [2]) [µg/mL],MIC (Enterococcus [3]) [µg/mL],MIC (Staphylococcus aureus [4]) [µg/mL],MIC (Staphylococcus aureus [5]) [µg/mL],MIC (Staphylococcus aureus [6]) [µg/mL],MIC (Staphylococcus aureus [7]) [µg/mL],MIC (Streptococcus pneumoniae) [µg/mL],MIC (Enterococcus [8]) [µg/mL],IC50 [9] [µM],MIC (Staphylococcus aureus [10]) [µg/mL],IC50 [11] [µM],MIC (Pseudomonas aeruginosa) [µg/mL],MIC (Escherichia coli) [µg/mL]
O=C(O[C@H]1[C@H](Oc2c(-c3ccc(O)c(O)c3)oc3cc(O)cc(O)c3c2=O)O[C@H](CO)[C@@H](O)[C@@H]1OC(=O)c1ccc(F)cc1)c1ccc(F)cc1,1.21,4,4,1,1,2,1,1,2,10.8,2,–,–,–
CN[C@H](CC(C)C)C(=O)N[C@H]1C(=O)N[C@@H](CC(N)=O)C(=O)N[C@H]2C(=O)N[C@H]3C(=O)N[C@H](C(=O)N[C@H](C(=O)O)c4cc(O)cc(O)c4-c4cc3ccc4O)[C@H](O)c3ccc(c(Cl)c3)Oc3cc2cc(c3O[C@@H]2O[C@H](CO)[C@@H](O)[C@H](O)[C@H]2O[C@H]2C[C@](C)(N)[C@H](O)[C@H](C)O2)Oc2ccc(cc2Cl)[C@H]1O [VANCOMYCIN],–,0.25,> 128,8,0.25,0.25,0.25,0.25,> 128,–,0.25,–,–,–
O=c1c(O)c(-c2ccc(O)c(O)c2)oc2cc(O)cc(O)c12 [QUERCETIN],–,> 128,> 128,> 128,> 128,> 128,> 128,> 128,> 128,6.42,> 128,0.14,> 128,64
O=C(Cc1ccc(F)cc1)O[C@H]1[C@H](Oc2c(-c3ccc(O)c(O)c3)oc3cc(O)cc(O)c3c2=O)O[C@H](CO)[C@@H](O)[C@@H]1OC(=O)Cc1ccc(F)cc1,1.45,4,4,1,1,2,1,1,2,10.1,2,–,–,–
O=C(CCc1ccc(F)cc1)O[C@H]1[C@H](Oc2c(-c3ccc(O)c(O)c3)oc3cc(O)cc(O)c3c2=O)O[C@H](CO)[C@@H](O)[C@@H]1OC(=O)CCc1ccc(F)cc1,0.69,1,1,1,0.25,2,0.25,0.5,1,10.4,2,–,–,–
O=C(CCc1ccc(O)cc1)O[C@H]1[C@H](Oc2c(-c3ccc(O)c(O)c3)oc3cc(O)cc(O)c3c2=O)O[C@H](CO)[C@@H](O)[C@@H]1OC(=O)CCc1ccc(O)cc1,1.98,4,4,1,1,2,1,1,2,11.8,2,–,–,–
CCCc1ccc(C(=O)O[C@H]2[C@H](Oc3c(-c4ccc(O)c(O)c4)oc4cc(O)cc(O)c4c3=O)O[C@H](CO)[C@@H](O)[C@@H]2OC(=O)c2ccc(CCC)cc2)cc1,1.83,4,4,1,1,2,1,1,2,11.8,2,–,–,–
CC1O[C@H](Oc2c(-c3ccc(O)cc3)oc3cc(O)cc(O)c3c2=O)[C@@H](OC(=O)/C=C/c2ccc(O)cc2)[C@@H](O)[C@@H]1OC(=O)/C=C/c1ccc(O)cc1 (some centres undefined),2.7,1,4,–,1,1,0.5,–,8,–,2,3.11,> 128,> 128
CCOc1ccc(CCC(=O)O[C@H]2[C@H](Oc3c(-c4ccc(O)c(O)c4)oc4cc(O)cc(O)c4c3=O)O[C@H](CO)[C@@H](O)[C@@H]2OC(=O)CCc2ccc(OCC)cc2)cc1,3.02,4,4,1,1,2,1,1,2,> 12,2,–,–,–
